Results taken from PubChem BioAssay AID504383 (The Scripps Research Institute Molecular Screening Center, 2011).
In all, about 2,500 compounds went through this assay and about 1,200 (48%) were called active.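 The calls were made as follows: active = mean activation above the low control average plus 3 SD, as set in the primary screen (cut at about 12% in these data); inactive = the rest.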 The set was probably picked from earlier hits. The list shows a part of the results.

What follows are compounds tested against Troponin I, cardiac muscle (Homo sapiens) + Troponin T, cardiac muscle (Homo sapiens) + Troponin C, slow skeletal and cardiac muscles (Homo sapiens) (UniProt P19429+P45379+P63316) (assay: cardiac RTF calcium sensitivity activators, confirmation, biochemical, IANBD-TnC fluorescence, triplicate (AID 504383;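 also: 0% = DMSO at 0.472 mM calcium and 100% = DMSO at 2.9 mM calcium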)). Conditions: IANBD-labeled cardiac RTF, Ca2+ sensitivity fluorescence; at 7.2 µM; stronger effect = higher value; scaled from EC20 to saturating calcium; tested at EC20 calcium, 0.472 mM.
How it was run: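 Assay system: labelled regulated thin filaments / Timing: 15 min at 25 °C / Detection: fluorescence intensity of labelled filaments / Measure: fluorescence gain scaled between EC20 and EC100 calcium controls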

| Compound | activation |
| --- | --- |
| O=C(NCCN1CCOCC1)c1ccc(CS(=O)(=O)c2c(Cl)cccc2Cl)o1 | 7.99% (inactive) |
| O=C(CSc1nnc(-c2ccco2)o1)NC1CCCCC1 | 6.06% (inactive) |
| CCN(CC(=O)Nc1ccccc1C(F)(F)F)C(=O)c1ccc(-n2nc(C)c(CCC(=O)OC)c2C)cc1 | 29.8% (active) |
| CCN1CCN(Cc2c(O)ccc3c2O/C(=C\C=C\c2ccccc2OC)C3=O)CC1 | 8.36% (inactive) |
| Cc1ccc(-n2c(C)n[nH]c2=S)cc1 | 6.67% (inactive) |
| CC1CCN(c2ccc3c(c2)S(=O)(=O)c2ccccc2C3=O)CC1 | 9.57% (inactive) |
| N=c1oc2c3c4c(cc2cc1C(=O)Nc1ccccc1)CCCN4CCC3 | 88.7% (active) |
| O=C(O)c1ccc(O)c(O)c1 | 7.5% (inactive) |
| NC(=O)C1CCN(c2ccc3c(c2)S(=O)(=O)c2ccccc2C3=O)CC1 | 5.74% (inactive) |
| COCCN(CCOC)Cc1c(O)ccc2c1O/C(=C\c1ccc(C)o1)C2=O | 3.93% (inactive) |
| S=C(NCCCN1CCOCC1)Nc1ccc(-c2nc3ccccc3[nH]2)cc1 | 17% (active) |
| Cc1ccsc1C1NC(=O)c2c(sc3c2CCN(C)C3)N1 (centres undefined) | 63.1% (active) |
| CCCCCCSc1ccc([C@@H]2[C@H]3C(=O)N(CC)C(=O)[C@H]3[C@]3(C(=O)OC)CCCCN23)cc1OC | 6.92% (inactive) |
| Cc1c(N=C2N=C(NC(=O)Nc3ccc(Cl)cc3)c3ccccc32)c(=O)n(-c2ccccc2)n1C | 58.8% (active) |
| CCOC(=O)c1c(=O)n(O)c2ccc(OC)cc2[n+]1[O-] | 8.7% (inactive) |
| CCOc1nc(OCC)c2[nH]c(C(=O)O)c(Br)c2n1 | 4.87% (inactive) |
| CC(=O)Nc1sc(/C(C#N)=C/c2ccc(Cl)c(Cl)c2)nc1-c1ccc(C)cc1 | -3.28% (inactive) |
| O=C(Nc1ccccc1-c1ccccc1)c1ccc(Cl)c([N+](=O)[O-])c1 | 48.5% (active) |
| Cc1ccc(-c2ccc(OC(=O)c3ccc(=O)[nH]c3)c(C)c2)cc1 | 28.2% (active) |
| NC(=O)c1ccc(NC(=O)COC(=O)c2c3c(nc4ccccc24)/C(=C\c2ccc4c(c2)OCO4)CCC3)cc1 | 11.7% (active) |
| Cc1ccc2nc(/C(C#N)=C/c3ccc(-c4ccccc4C(=O)O)o3)[nH]c2c1 | 12.9% (active) |
| Cc1ccc(NC(=O)C(C)Sc2nnc(C)n2C2CC2)cc1S(=O)(=O)N1CCOCC1 (centres undefined) | 7.55% (inactive) |
| CCC1SC(=Nc2cccc(C)c2)NC1=O (centres undefined) | 143% (active) |
| CN(C)c1ccc(/C=C2\C(=N)N3N=C(CC(=O)N4CCCCC4)SC3=NC2=O)cc1 | 41.6% (active) |
| CN(C)c1ccc(/C=C2\CCC/C(=C\c3ccccc3)C2=O)cc1 | 0.5% (inactive) |
| Cc1ccc(Cn2nc(C)c(NC(=O)C3(C)CC3(Br)Br)c2C)cc1 (centres undefined) | 17.1% (active) |
| CCn1c(CSCc2ccccc2)n[nH]c1=S | 15.7% (active) |
| CCC12CN3CCN(CC(C3)/C1=N\NC(=O)Nc1ccccc1)C2 | 4.76% (inactive) |
| O=C(Cc1ccc(NC(=O)C2CCCN(C(=O)C3CCCCC3)C2)cc1)Nc1cccc(C(=O)N2CCCC2)c1 (centres undefined) | 13.2% (active) |
